# Test results as given in ChEMBL document CHEMBL2040790 (Bioorg Med Chem Lett, 2012).
# Active and inactive are the calls of the source. The calls are words filed in the database; no cut-off is given here.
# Key:
# Vaccinia virus [1] = assay: Antiviral activity against Vaccinia virus; assay type: functional, organism-based; details: Orthopoxvirus vaccinia
# La Crosse virus [2] = assay: Antiviral activity against La Crosse virus infected in african green monkey Vero cells assessed as inhibition of virus-induced cytopathic effect by fluorometric analysis; assay type: functional, organism-based
# [3] = Solubility of the compound in simulated gastric fluid; assay type: physicochemical
# Vaccinia virus [4] = assay: Antiviral activity against Vaccinia virus at 25 uM during one experiment of multiple experiment set up; assay type: functional, organism-based; details: Orthopoxvirus vaccinia
# Vaccinia virus [5] = assay: Antiviral activity against Vaccinia virus at 25 uM during single experiment set up; assay type: functional, organism-based; details: Orthopoxvirus vaccinia
# La Crosse virus [6] = assay: Antiviral activity against La Crosse virus infected in african green monkey Vero cells assessed as inhibition of virus-induced cytopathic effect at 25 uM during single experiment set up by fluorometric analysis; assay type: functional, organism-based
# Vero = assay: Cytotoxicity against african green monkey Vero cells; assay type: cell-based; details: chlorocebus sabaeus
# La Crosse virus [7] = assay: Antiviral activity against La Crosse virus infected in african green monkey Vero cells assessed as inhibition of virus-induced cytopathic effect at 5 uM after 4 days by spectrophotometric analysis; assay type: functional, organism-based
# Method in brief: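 Primary screen run at one fixed concentration of 5 μM. Compounds active at that level were then carried into dose-response testing (0.009–25 μM) against RVFV and LACV.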
# Rift Valley fever virus = assay: Antiviral activity against Rift Valley fever virus at 5 uM; assay type: functional, organism-based
# Method in brief: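 Single-concentration primary screen at 5 μM. Molecules active there and bearing viable scaffolds were then taken into concentration-response testing over 0.009–25 μM.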
# La Crosse virus [8] = assay: Antiviral activity against La Crosse virus infected in african green monkey Vero cells assessed as inhibition of virus-induced cytopathic effect during single experiment set up by fluorometric analysis; assay type: functional, organism-based
# Vaccinia virus [9] = assay: Antiviral activity against Vaccinia virus during single experiment set up; assay type: functional, organism-based; details: Orthopoxvirus vaccinia
# Ebolavirus = assay: Antiviral activity against Ebola virus; assay type: functional
# [10] = test system: Human immunodeficiency virus 1; assay: Antiviral activity against Human immunodeficiency virus 1; assay type: functional, organism-based
# Tacaribe virus = assay: Antiviral activity against Tacaribe virus; assay type: functional, organism-based; details: Mammarenavirus tacaribeense
# [11] = test system: Mammarenavirus choriomeningitidis; assay: Antiviral activity against Lymphocytic choriomeningitis virus; assay type: functional
# [12] = test system: Encephalomyocarditis virus; assay: Antiviral activity against Encephalomyocarditis virus; assay type: functional, organism-based
# Sindbis virus = assay: Antiviral activity against Sindbis virus; assay type: functional, organism-based
# Dengue virus = assay: Antiviral activity against Dengue virus; assay type: functional, organism-based
# [13] = test system: Orthohantavirus andesense; assay: Antiviral activity against Andes virus; assay type: functional
# [14] = test system: Respiratory syncytial virus; assay: Antiviral activity against Respiratory syncytial virus; assay type: functional, organism-based
# [15] = test system: unidentified influenza virus; assay: Antiviral activity against influenza virus; assay type: functional, organism-based
# [16] = Solubility of the compound in water; assay type: physicochemical
# [17] = Solubility of the compound in Caco2 transport buffer; assay type: physicochemical, Caco-2
SMILES,EC50 (Vaccinia virus [1]) [µM],EC50 (La Crosse virus [2]) [µM],Activity (Vaccinia virus [5]),Activity (La Crosse virus [6]),Activity (Vero),other results
CN(C)c1ccc(NC(=S)NC(=O)c2ccc(C(C)(C)C)cc2)c(Cl)c1.Cl,3.26,1.55,,,,"solubility ([3]; simulated gi fluid, BLD = below limit of detection): BLD"
COc1cc(NC(=S)NC(=N)c2ccc(C(C)(C)C)cc2)ccc1NC(=O)c1ccccc1Cl,7.64,3.01,,,,Activity (Vaccinia virus [4]): inactive
CC(C)(C)c1ccc(C(=O)NC(=S)Nc2ccc(CN3CCCCC3)cc2)cc1,> 25,> 25,inactive,inactive,Toxic,
CC(C)(C)c1ccc(C(=O)NC(=S)Nc2ccccc2Cl)cc1,0.35,0.28,,,,Activity (La Crosse virus [7]): Active; Activity (Rift Valley fever virus): Active
CC(C)(C)c1ccc(C(=O)NC(=S)Nc2ccccc2CN)cc1,> 25,> 25,,,,EC50 (La Crosse virus [8]): 6.93 µM
COc1cc(NC(=S)NC(=O)c2ccc(C(C)(C)C)cc2)ccc1NC(=O)c1ccc(C(=O)O)cc1,> 25,> 25,inactive,inactive,,
CC(C)(C)c1ccc(C(=O)NC(=S)Nc2ccc(N)c(N)c2)cc1,> 25,> 25,,,,EC50 (Vaccinia virus [9]): 7.78 µM
CC(C)(C)c1ccc(C(=O)NC(=S)Nc2ccc(NC(=O)c3ccccc3)cc2)cc1,0.17,0.15,inactive,inactive,,
CC(C)(C)c1ccc(C(=O)NC(=S)Nc2ccc(CN3CCOCC3)cc2)cc1,> 25,> 25,inactive,inactive,Toxic,
CC(C)(C)c1ccc(C(=O)NC(=S)Nc2ccc(N)cc2)cc1,4.41,2.27,inactive,,,
COc1cc(NC(=S)NC(=O)c2ccc(C(C)(C)C)cc2)ccc1NC(=O)c1cccc(C(=O)O)c1,> 25,,inactive,inactive,,
Cc1ccc(O)c(NC(=S)NC(=O)c2ccc(C(C)(C)C)cc2)c1,> 25,> 25,,,Toxic,
Cc1c(Cl)cccc1NC(=S)NC(=O)c1ccc(C(C)(C)C)cc1,6.47,0.919,inactive,inactive,,
CC(C)(C)c1ccc(C(=O)NC(=S)Nc2ccc(N3CCOCC3)cc2)cc1,> 25,> 25,inactive,inactive,Toxic,
CNc1ccc(C(=O)Nc2ccc(NC(=S)NC(=O)c3ccc(C(C)(C)C)cc3)cc2OC)cc1.Cl,0.81,> 25,inactive,,Toxic,
CNc1cccc(C(=O)Nc2ccc(NC(=S)NC(=O)c3ccc(C(C)(C)C)cc3)cc2OC)c1.Cl,1.63,> 25,,,Toxic,
CC(C)(C)c1ccc(C(=O)NC(=S)Nc2cccc(N)c2)cc1,2.72,2.19,inactive,,,
COc1cc(NC(=S)NC(=O)c2ccc(C(C)(C)C)cc2)ccc1N,2.09,1.69,inactive,inactive,,
CC(C)(C)c1ccc(C(=O)NC(=S)Nc2cc(C(C)(C)C)ccc2O)cc1,0.98,3.42,,,Toxic,
CC(C)(C)c1ccc(C(=O)NC(=S)Nc2ccccc2C(=O)O)cc1,> 25,> 25,,,,EC50 (Vaccinia virus [9]): 2.29 µM
COc1cc(NC(=S)NC(=O)c2ccc(C(C)(C)C)cc2)ccc1NC(=O)c1ccccc1Cl,0.25,0.27,,,,Activity (La Crosse virus [7]): Active; Activity (Rift Valley fever virus): Active; Activity (Ebolavirus): Active; Activity [10]: Active; Activity (Tacaribe virus): Active; Activity [11]: Active; Activity [12]: Active; Activity (Sindbis virus): Active; Activity (Dengue virus): Active; Activity [13]: Active; Activity [14]: Active; Activity [15]: Active
CC(C)(C)c1ccc(C(=O)NC(=S)Nc2ccc(N3CCCCC3)cc2)cc1,> 25,> 25,inactive,inactive,Toxic,
CC(C)(C)c1ccc(C(=O)NC(=S)Nc2ccccc2)cc1,5.57,5.01,,inactive,,
CC(=O)N1CCN(c2ccc(NC(=S)NC(=O)c3ccc(C(C)(C)C)cc3)cc2)CC1,> 25,> 25,inactive,inactive,Toxic,
CC(C)(C)c1ccc(C(=O)NC(=S)Nc2cc(Cl)ccc2Cl)cc1,2.42,2.45,inactive,inactive,,
CNc1ccc(NC(=S)NC(=O)c2ccc(C(C)(C)C)cc2)c(Cl)c1.Cl,0.33,0.24,,,,"solubility [16]: 0.2 µg/mL; solubility ([3]; simulated gastric fluid, read-out: solubility): 3.2 µg/mL; solubility [17]: 0.1 µg/mL"
